Screens (PubChem BioAssay)
GPR7 antagonist – human neuropeptides B/W receptor 1 antagonism; GPR7-expressing cells, fluorescence antagonist assay; P48145; inhibition, % at 4.4 µM; hit rate 1.1% among 290,000; in the data active = inhibition above about 16%, passing the limit was not always enough;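 also: cells stimulated with the agonist NPW; 0% = agonist with vehicle and 100% = vehicle without agonist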
Target sequence (P48145 whole entry, looked up): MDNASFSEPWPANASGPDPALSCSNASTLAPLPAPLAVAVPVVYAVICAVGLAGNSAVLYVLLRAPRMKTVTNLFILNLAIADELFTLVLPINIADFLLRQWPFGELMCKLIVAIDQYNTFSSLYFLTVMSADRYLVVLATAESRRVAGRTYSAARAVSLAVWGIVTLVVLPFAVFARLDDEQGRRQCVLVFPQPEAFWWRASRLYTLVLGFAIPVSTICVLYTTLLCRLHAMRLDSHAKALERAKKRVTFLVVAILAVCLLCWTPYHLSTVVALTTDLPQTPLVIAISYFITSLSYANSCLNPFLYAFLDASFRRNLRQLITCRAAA
T cruzi repl – blocks replication of Trypanosoma cruzi; inhibition, % (test concentration not listed); hit rate 1.4% among 300,000; T. cruzi beta-gal in NIH3T3, luminescence, 90 h;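 active = mean inhibition across valid replicates above about 55%, limit read from the data; inconclusive = mean below that limit but half or more replicates reach it; inactive = mean below it, under half of replicates reach it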;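 also: signal also drops with host cell toxicity which is not excluded here; 0% = plate median of DMSO wells and 100% = zero luminescence signal; higher percent means less beta-gal luminescence so fewer parasites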
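Assay system: NIH/3T3 host cells with β-galactosidase reporter T. cruzi; input: 5,000 host fibroblasts per well; compound: single 50 nL compound addition per well in DMSO; timing: ≥90 h infection period, 3 h prior cell attachment; measured by: GalScreen β-gal luminescence, detergent lysis, 60 min; evaluation: percent inhibition of parasite-derived β-gal signal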
Jurkat NFkB inh – inhibitors of the PMA/ionomycin-induced NF-kB reporter in Jurkat cells; PMA/ionomycin-induced NF-kB luciferase reporter, luminescence; inhibition, % at 4 µM; hit rate 0.53% among 330,000; in the data active = inhibition above about 50%
HSF1 inhib – HSF1 inhibition; NIH3T3-HGL HSE-luciferase, MG132-induced, luminescence 8 h; stronger effect = lower value; activity change, negative = inhibition, % at 7.5 µM (by protocol); hit rate 0.77% among 300,000;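 active = more than half of replicate wells show activity change below -50%, luminescence cut by over half; inconclusive = some wells, but at most half, below -50%; inactive = no replicate well below -50%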;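 also: luciferase reports HSF-1 transcriptional activity via heat shock element; 0% = median of DMSO wells and -100% = zero luminescence signal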
HSF1 activator – increases HSF-1 driven luciferase reporter signal. NIH3T3-HGL HSF-1 luciferase reporter, MG132, 8 h; 100% = twice DMSO control signal. activation, % at 9 µM. hit rate 1.7% among 300,000. AID 504408;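 active = mean replicate activation of at least 50% with a set share of replicates each reaching 50%; inconclusive = only one of those two conditions met; inactive = mean below 50% and too few replicates reaching it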;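 also: 0% = median of the neutral control wells and 100% = twice that signal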
697 NFkB inh – lowers PMA/ionomycin-induced NF-kB signal in 697 B cells. inhibition, % at 4 µM. 697 B-cell NF-kB luciferase reporter, 16 h. AID 435022. hit rate 0.33% among 330,000; in the data active = inhibition above about 35%
Jurkat NFkB conf – lowers PMA/ionomycin-induced NF-kB signal in Jurkat cells; inhibition, % at 4 µM; hit rate 27% among 2,700; AID 435020; shares compounds with Jurkat NFkB inh; Jurkat NF-kB luciferase, 16 h;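 active = inhibition reaching about 45% at 4 µM in either replicate, limit read from the data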;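 also: plate controls were PMA/ionomycin stimulated DMSO wells for no effect and unstimulated DMSO wells for full effect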
* hit, by the source's call; ? = inconclusive; . = no result given. An excerpt weighted towards active compounds, which were near 4.8% of everything screened.

SMILES	GPR7 antagonist	T cruzi repl	Jurkat NFkB inh	HSF1 inhib	HSF1 activator	697 NFkB inh	Jurkat NFkB conf
COc1ccc2nc(C)cc(N/N=C/c3ccccc3)c2c1	.	.	38	.	.	-28	.
COc1ccc(N2CC(C(=O)N/N=C/c3ccc(C)cc3)CC2=O)cc1 (stereo not given)	3	-35	55*	-1	-1	-37	18
CCC1=Nc2cc(C(=O)NCc3cccnc3)ccc2Sc2ccc(C)cc21	17	17	56*	5	11	-21	19
CC1CCCCN1S(=O)(=O)c1ccc(C(=O)N(CCCN(C)C)c2nc3ccc(Br)cc3s2)cc1 (stereo not given)	24	26	1	-10	-25	-63	.
Cc1nn(C(C)C(=O)O)c(=O)c2ccccc12 (stereo not given)	-9	-9	-6	-10	-6	0	.
COc1ccc(C2SCC(=O)N2CCc2ccc(OC)c(OC)c2)cc1 (stereo not given)	19	-9	65*	-10	1	-28	39
COc1cc(C2=NOC(C(=O)NCc3ccc(F)cc3)C2)cc(OC)c1OC (stereo not given)	1	-5	68*	-15	-21	29	52*
O=C(c1cc([N+](=O)[O-])ccc1Cl)N1CCN(c2ccccc2)CC1	1	4	3	3	-3	-6	.
CCN(CC)c1nc2ccccc2n(Cc2cccc(OC)c2)c1=O	-31	12	-13	-1	27	-5	.
CN(C)S(=O)(=O)c1ccc(C(=O)NNC(=O)C23CC4CC(CC(C4)C2)C3)cc1	.	.	6	.	.	15	.
CCN1C/C(=C/c2cccc([N+](=O)[O-])c2)C(=O)/C(=C/c2cccc([N+](=O)[O-])c2)C1	-11	.	.	.	.	.	.
COc1ccc(-c2nn(-c3ccccc3)cc2C(=O)NC(=S)N2CCOCC2)cc1OC	.	.	-13	.	.	-20	.
COC(=O)C1=CN(c2ccc(F)cc2)C=C(C(=O)OC)C1c1cccc([N+](=O)[O-])c1	7	20	4	6	10	7	.
Cc1cc(OCCCCCn2ccnc2)cc(C)c1Cl	14	49	-1	-3	15	-41	.
O=C(N1CCN(c2ccccn2)CC1)N1c2ccccc2Sc2ccccc21	11	20	68*	-8	1	-30	24
CCn1cc(C(=O)NCCc2ccc(OC)c(OC)c2)c(=O)c2cc(S(=O)(=O)N3CCOCC3)ccc21	-12	7	-5	5	12	13	.
CC(=O)c1ccc(NC(=O)COC(=O)c2ccc(F)cc2F)cc1	6	5	10	-6	-4	1	.
CC(C)c1ccc(C(=O)N(c2ccccn2)C(C)c2ccco2)cc1 (stereo not given)	2	20	-165	-11	-12	-46	-78
CC(C)(C)N(Cc1ccccc1)C(=O)COC(=O)C1CCN(c2ccc(C(F)(F)F)cn2)CC1	.	.	1	.	.	2	.
CC(=O)c1c(C)[nH]c(C(=O)CSc2ncnc3sc(-c4ccccc4)cc23)c1C	-6	-38	52*	-4	-3	-32	14
COc1ccc(-c2noc(CCCC(=O)N3CCOCC3)n2)cc1	0	-9	-6	-1	-6	3	.
Cc1csc2ncnc(NC3CCN(Cc4ccccc4)CC3)c12	15	9	68*	1	11	-5	58*
C=CCOc1c(Cl)cc(CNc2ccc(C)c(Cl)c2)cc1OC	-2	55*	60*	-24	-27	5	36
CCOC(=O)c1ccccc1NC(=O)Cn1c(-c2nonc2N)nc2ccccc21	21*	28	82*	3	17	15	61*
COC(=O)/C(=C\Nc1ccc(OC)cc1)NC(=O)c1ccc(Cl)cc1Cl	-15	-11	-13	-12	-10	4	.
SMILES	GPR7 antagonist	T cruzi repl	Jurkat NFkB inh	HSF1 inhib	HSF1 activator	697 NFkB inh	Jurkat NFkB conf
N#CCC(CNc1ncc(C(F)(F)F)cc1Cl)OC(=O)c1c(F)cccc1F (stereo not given)	-8	-23	75*	26	41	-3	21
CC1=CC(C)(C)N(S(=O)(=O)c2ccc(C)cc2)c2cc(C)ccc21	17	10	50*	-16	-13	-95	53*
O=C1C(=Cc2cccs2)C(=O)c2ccccc21	-5	11	1	2	-5	11	.
NS(=O)(=O)c1ccc2nc(NC(=O)c3ccc(Br)o3)sc2c1	-5	4	-19	12	20	-34	.
COc1ccc(Br)cc1/C=C/c1ccc2cccc(O)c2n1	-26	44	-2	-7	-5	-14	.
O=S1(=O)C=C(Sc2nc3cc(Cl)ccc3o2)c2ccccc21	9	65*	97*	-1	24	-185	90*
O=C(CN1C(=O)NC2(CCCCC2)C1=O)Oc1ccc2c(C(F)(F)F)cc(=O)oc2c1	.	-5	11	1	3	-12	.
Cc1[nH]c2c(C)cccc2c1CN1CCC(CO)(Cc2ccccc2)CC1	5	18	4	-5	-9	8	.
O=C(c1cc([N+](=O)[O-])ccc1N1CCOCC1)N1CCN(c2ccccc2)CC1	20	10	74*	-35	-32	-54	33
Cc1ccc(NC(=O)c2cc3ccccc3oc2=O)cc1S(=O)(=O)N(C)C	0	1	56*	-89*	-91	-48	91*
Cc1ccc(S(=O)(=O)C(C#N)=C2N(C)c3ccccc3N2C)cc1	15	-13	-2	-1	1	-3	.
CCOC(=O)C1=C(c2ccccc2)O/C(=C(/C#N)C(F)(F)F)S1	9	70*	75*	20	36	-230	54*
C=C(C)COc1ccc(-c2[nH]ncc2-c2ccc(Br)cc2)c(O)c1	-10	3	59*	4	-18	-22	8
Cc1ccc(C)c(CSc2nc3[nH]ncc3c(=O)[nH]2)c1	7	-40	66*	-3	12	-30	46
Nc1nc(-c2ccc3ccccc3c2)cs1	3	-9	-159	18	67*	-114	-20
Cc1ccc(-c2nc3ccc(Cl)cc3n2OC(C)C(=O)O)cc1 (stereo not given)	15	0	-173	9	21	-244	-102
CCCCN1C(=O)C(=O)N(CC(=O)Nc2sc(C)c(C)c2C(=O)OC)C1=O	.	.	-14	.	.	5	.
CCCn1cc(SCC(=O)Nc2nnc(C)s2)c2ccccc21	-7	-5	-16	-3	-17	-9	.
COc1ccc(C(=O)N(C)Cc2cnn(Cc3ccccc3)c2)cc1S(=O)(=O)N1CCOCC1	.	.	54*	.	.	-48	44
O=C(Nc1ccc(Br)cn1)c1cccc2c1-c1ccccc1C2=O	1	20	61*	8	9	6	18
CCOC(=O)c1[nH]c2c(c1C)C(=O)CC(c1ccco1)C2 (stereo not given)	10	3	75*	-19	-26	-42	55*
CC(C)(C)OC(=O)NCCCCCc1cn(CC(=O)NCCCCCCCCCCC(=O)N2CCN(C(=O)OC(C)(C)C)CC2)nn1	.	.	55*	.	.	-13	56*
